Measured values from ChEMBL document CHEMBL1144934, “Efficacious and orally bioavailable thrombin inhibitors based on a 2,5-thienylamidine at the P1 position: discovery of N-carboxymethyl-d-diphenylalanyl-l-prolyl[(5-amidino-2-thienyl)methyl]amide” (J Med Chem, 2003).

Legend:
[1] = Area under curve (AUC) was determined after intravenous dosing at 10 mg/kg in rat; format: ADME, organism-based; set-up: dose 10 mg/kg, route intravenous; details: in vivo
In short: (§1)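 Male Sprague–Dawley rats (250–300 g), femoral artery and vein cannulated under light ether anesthesia; after recovery, 10 mg/kg given via femoral vein. Arterial blood sampled at 0, 1, 5, 15, 30, 60, 90, 120, 180, 240 min, collected into heparinized tubes, deproteinized with 2 volumes methanol, centrifuged; supernatant analyzed by HPLC (0.1% TFA/acetonitrile 81:19).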

[2] = Bioavailability in rat; format: ADME, organism-based; details: in vivo
Rattus norvegicus [3] = species on record: Rattus norvegicus; assay: Ex vivo concentration of inhibitor to double the activated clotting time was measured in rat plasma; format: functional
Rattus norvegicus [4] = assay: Ex vivo activated clotting time was measured in rat plasma at 1 mg/kg; format: functional
[5] = Half life of compound was determined after intravenous dosing at 10 mg/kg in rat; format: ADME, organism-based; set-up: dose 10 mg/kg, route intravenous; details: in vivo
In short: as §1

[6] = Area under curve (AUC) was measured after oral dosing at 30 mg/kg in rat; format: ADME, organism-based; set-up: dose 30 mg/kg, route oral; details: in vivo
Rattus norvegicus [7] = assay: In vivo inhibition of thrombus formation in thromboplastin-induced deep vein thrombosis (DVT) rat model after iv bolus dosing at 1 mg/kg; format: functional
[8] = Clearance value was determined after intravenous dosing at 10 mg/kg in rat; format: ADME, organism-based; set-up: dose 10 mg/kg, route intravenous; details: in vivo
In short: as §1

Rattus norvegicus [9] = species on record: Rattus norvegicus; assay: In vitro concentration of inhibitor to double the activated partial thromboplastin time was evaluated in rat; format: functional
[10] = Steady state volume of distribution (Vdss) was determined after intravenous dosing at 10 mg/kg in rat; format: ADME, organism-based; set-up: dose 10 mg/kg, route intravenous; details: in vivo, read-out: Vdss
In short: as §1

[11] = In vitro metabolic stability was determined using liver S9 fraction from dog at initial concentration of 20 uM; format: ADME, Canis lupus familiaris; details: read-out: Recovery
In short: (§2)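 Liver S9 (9000g supernatant of homogenate in Tris-acetate pH 7.4, KCl, EDTA) from rat, dog, monkey (pooled, n = 2) or human (n = 2); 20 µM final compound with NADPH generating system and S9 6.72 mg/mL in 100 mM phosphate pH 7.4, 37 °C. Samples methanol-deproteinized, HPLC; recovery after 30 min reported; no-NADPH control.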

[12] = Maximal plasma concentration in rats after 30 mg/kg oral dose; format: ADME, organism-based; set-up: dose 30 mg/kg, route oral; details: rat
[13] = In vitro metabolic stability was determined using liver S9 fraction from human at initial concentration of 20 uM; format: ADME; details: liver S9 fraction, read-out: Recovery
In short: as §2

[14] = In vitro metabolic stability was determined using liver S9 fraction from monkey at initial concentration of 20 uM; format: ADME, subcellular; details: simiiformes, read-out: Recovery
In short: as §2

[15] = In vitro metabolic stability was determined using liver S9 fraction from rat at initial concentration of 20 uM; format: ADME; details: read-out: Recovery
In short: as §2

Prothrombin = Prothrombin (Homo sapiens, UniProt P00734); assay: In vitro inhibition constant (Ki) against human thrombin

| Compound | APTT (Homo sapiens) | AUC [1] | bioavailability [2] | Concentration to double activated clotting time (Rattus norvegicus [3]) | ACT (Rattus norvegicus [4]) | half-life [5] | AUC [6] | inhibition in vivo at 1 mg/kg (Rattus norvegicus [7]) | clearance [8] | APTT (Rattus norvegicus [9]) | Vd [10] | remaining at 20 µM [11] | Cmax [12] | remaining at 20 µM [13] | remaining at 20 µM [14] | remaining at 20 µM [15] | Ki (Prothrombin) |
| --- | --- | --- | --- | --- | --- | --- | --- | --- | --- | --- | --- | --- | --- | --- | --- | --- | --- |
| N=C(N)c1ccc(CNC(=O)[C@@H]2CCCN2C(=O)[C@H](NS(N)(=O)=O)C(c2ccccc2)c2ccccc2)cc1 | 0.14 µM | 19700 ng·h/mL | 8% | 1.23 µM | 11 | 45 min | 4530 ng·h/mL | 100% | 8.6 mL/min/kg | 1.24 µM | 0.297 L/kg | 93% | 2800 ng/mL | 92% | 87% | 90% | – |
| N=C(N)c1ccc(CNC(=O)[C@@H]2CCCN2C(=O)[C@H](NS(N)(=O)=O)C(c2ccccc2)c2ccccc2)c(F)c1 | – | – | – | – | – | – | 1480 ng·h/mL | – | – | – | – | – | 1100 ng/mL | – | – | – | 10 pM |
| N=C(N)c1cc(CNC(=O)[C@@H]2CCCN2C(=O)[C@H](NS(N)(=O)=O)C(c2ccccc2)c2ccccc2)cs1 | – | – | – | – | – | – | – | – | – | – | – | – | 500 ng/mL | – | – | – | 160 pM |
| N=C(N)c1ccc(CNC(=O)[C@@H]2CCCN2C(=O)[C@H](NS(N)(=O)=O)C(c2ccccc2)c2ccccc2)o1 | – | – | – | – | – | – | 2270 ng·h/mL | – | – | – | – | – | 1000 ng/mL | – | – | – | 430 pM |
| N=C(N)c1ccc(CNC(=O)[C@@H]2CCCN2C(=O)[C@H](NCCC(=O)O)C(c2ccccc2)c2ccccc2)s1 | – | – | – | – | – | – | – | – | – | – | – | – | – | – | – | – | 10 pM |
| COC(=O)N[C@@H](C(=O)N1CCC[C@H]1C(=O)NCc1ccc(C(=N)N)cc1)C(c1ccccc1)c1ccccc1 | – | 56800 ng·h/mL | 6% | – | 6.8 | 69 min | 9900 ng·h/mL | 100% | 3 mL/min/kg | – | 0.174 L/kg | 65% | 4000 ng/mL | 86% | 39% | 80% | – |
| CS(=O)(=O)N[C@@H](C(=O)N1CCC[C@H]1C(=O)NCc1ccc(C(=N)N)s1)C(c1ccccc1)c1ccccc1.N=C(N)c1ccccc1 | – | – | – | – | – | – | 1420 ng·h/mL | – | – | – | – | – | 1300 ng/mL | – | – | – | 5 pM |
| CS(=O)(=O)N[C@@H](C(=O)N1CCC[C@H]1C(=O)NCc1ccc(C(=N)N)cc1)C(c1ccccc1)c1ccccc1 | – | – | – | – | – | – | 4380 ng·h/mL | – | – | – | – | – | 2800 ng/mL | – | – | – | – |
| N=C(N)c1ccc(CNC(=O)[C@@H]2CCCN2C(=O)[C@H](NS(N)(=O)=O)C(c2ccccc2)c2ccccc2)cc1F | – | – | – | – | – | – | 3430 ng·h/mL | – | – | – | – | – | 2400 ng/mL | – | – | – | 8 pM |
| N=C(N)c1ccc(CNC(=O)[C@@H]2CCCN2C(=O)[C@H](NS(N)(=O)=O)C(c2ccccc2)c2ccccc2)s1 | 0.19 µM | 14400 ng·h/mL | 11% | 2.09 µM | – | 34 min | 4700 ng·h/mL | 100% | 11.6 mL/min/kg | 1.5 µM | 0.31 L/kg | 96% | – | 86% | 81% | 84% | – |
| COC(=O)N[C@@H](C(=O)N1CCC[C@H]1C(=O)NCc1coc(C(=N)N)c1)C(c1ccccc1)c1ccccc1 | – | – | – | – | – | – | 18600 ng·h/mL | – | – | – | – | – | 7100 ng/mL | – | – | – | 1400 pM |
| CN(C(=O)C(NS(=O)(=O)c1ccc2ccccc2c1)c1ccc(C(=N)NN)cc1)C1CCCC1 (stereo not given) | – | – | – | – | – | – | – | – | – | – | – | – | – | – | – | – | 400 pM |
| COC(=O)N[C@@H](C(=O)N1CCC[C@H]1C(=O)NCc1cc(C(=N)N)cs1)C(c1ccccc1)c1ccccc1 | – | – | – | – | – | – | – | – | – | – | – | – | 4600 ng/mL | – | – | – | 170 pM |
| CC1CNc2c(cccc2S(=O)(=O)N[C@@H](CCCNC(=N)N)C(=O)N2CC[C@@H](C)C[C@@H]2C(=O)O)C1 (stereo not given in full) [ARGATROBAN] | 0.57 µM | – | – | 1.97 µM | 1.9 | – | – | 82% | – | 2.5 µM | – | – | – | – | – | – | – |
| N=C(N)c1ccc(CNC(=O)[C@@H]2CCCN2C(=O)[C@H](NS(N)(=O)=O)C(c2ccccc2)c2ccccc2)cn1 | – | – | – | – | – | – | 4100 ng·h/mL | – | – | – | – | – | 1600 ng/mL | – | – | – | – |
| COC(=O)N[C@@H](C(=O)N1CCC[C@H]1C(=O)NCc1csc(C(=N)N)c1)C(c1ccccc1)c1ccccc1 | 0.37 µM | 102000 ng·h/mL | 7% | 6.86 µM | 3.7 | 45 min | – | 98% | 1.7 mL/min/kg | 5.2 µM | 0.23 L/kg | 83% | 8600 ng/mL | 13% | < 10% | 49% | 600 pM |
| COC(=O)N[C@@H](C(=O)N1CCC[C@H]1C(=O)NCc1ccc(C(=N)N)nc1)C(c1ccccc1)c1ccccc1 | – | 80400 ng·h/mL | 11% | – | 6 | 81 min | 26100 ng·h/mL | 100% | 2.1 mL/min/kg | – | 0.139 L/kg | – | 14000 ng/mL | – | – | – | 17 pM |
| COC(=O)N[C@@H](C(=O)N1CCC[C@H]1C(=O)NCc1ccc(C(=N)N)s1)C(c1ccccc1)c1ccccc1 | 0.34 µM | 31200 ng·h/mL | 8% | 3.75 µM | 5.2 | 53 min | 7100 ng·h/mL | 93% | 5.4 mL/min/kg | 2.85 µM | 0.152 L/kg | 91% | 4100 ng/mL | 38% | < 10% | 60% | 15 pM |
| N=C(N)c1csc(CNC(=O)[C@@H]2CCCN2C(=O)[C@H](NS(N)(=O)=O)C(c2ccccc2)c2ccccc2)c1 | – | – | – | – | – | – | – | – | – | – | – | – | 2000 ng/mL | – | – | – | 20 pM |
| N=C(N)c1ccc(CNC(=O)[C@@H]2CCCN2C(=O)[C@H](NCC(=O)O)C(c2ccccc2)c2ccccc2)cc1 | – | – | – | – | – | – | 2000 ng·h/mL | – | – | – | – | 95% | 1300 ng/mL | 97% | 80% | 87% | 13 pM |
